# The list is not random: actives were taken first. Their share in the collection is about 2.6%.
# LMPTP inh: LMPTP phosphatase inhibitors, primary screen, biochemical, fluorescence intensity, uHTS | Low molecular weight phosphotyrosine protein phosphatase (Homo sapiens), P24666 | recombinant LMPTP-A, OMFP fluorogenic substrate | inhibition, % at 20 µM | actives 0.22% (n = 360,000) | AID 651560, 2012;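 active means compounds that cut the enzyme signal by at least half of the control window in the single-dose screen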;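 further: plate controls were DMSO wells with enzyme plus substrate for no effect and substrate without enzyme for full effect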
#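 Assay system: LMPTP-A enzyme. Input: 0.625 nM LMPTP-A final. Probe or stimulus: 400 µM OMFP. Compound dosing: single 20 µM dose. Schedule: 50 min dark incubation at room temperature. Detection: fluorescence intensity of OMFP turnover product. Read-out: percent inhibition versus substrate-only and uninhibited controls. Benchmarks: no-enzyme low control, uninhibited high control.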
# STEP inh: STEP phosphatase inhibitors, primary screen, biochemical, fluorescence intensity, uHTS | Tyrosine-protein phosphatase non-receptor type 5 (Homo sapiens), P54829 | recombinant STEP, OMFP fluorogenic substrate | inhibition, % at 20 µM | actives 0.25% (n = 360,000);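 active means inhibition at 20 µM, scaled per plate between control wells, above about 37%, limit read from the data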;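 further: 0% = DMSO with enzyme and substrate and 100% = substrate only without enzyme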
# Target sequence (P54829 whole entry, looked up): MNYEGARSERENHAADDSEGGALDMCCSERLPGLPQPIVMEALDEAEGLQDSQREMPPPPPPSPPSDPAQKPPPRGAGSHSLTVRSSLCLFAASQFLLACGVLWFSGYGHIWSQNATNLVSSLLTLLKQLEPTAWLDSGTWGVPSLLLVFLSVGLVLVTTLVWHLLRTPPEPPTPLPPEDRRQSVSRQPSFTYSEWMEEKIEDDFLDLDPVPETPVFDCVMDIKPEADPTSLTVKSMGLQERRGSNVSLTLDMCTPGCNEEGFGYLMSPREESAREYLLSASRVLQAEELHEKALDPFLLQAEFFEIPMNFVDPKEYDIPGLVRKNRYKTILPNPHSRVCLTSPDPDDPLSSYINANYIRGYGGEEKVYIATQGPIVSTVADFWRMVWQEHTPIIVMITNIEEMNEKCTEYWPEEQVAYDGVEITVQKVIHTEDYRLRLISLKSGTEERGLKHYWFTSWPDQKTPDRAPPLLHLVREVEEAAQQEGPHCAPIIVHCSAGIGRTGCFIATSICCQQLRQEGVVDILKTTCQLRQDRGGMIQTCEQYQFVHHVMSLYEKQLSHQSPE
#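 System: STEP (striatal-enriched tyrosine phosphatase) enzyme, cell-free; medium: Bis-Tris pH 6.0 buffer with DTT, detergent; dosing: 20 µM, 1% DMSO; times: reaction 20 min, ambient temperature; detection: fluorescence, 480/540 nm; read-out basis: normalized % inhibition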
# NadD block: inhibitors of S. aureus NadD, primary screen, biochemical, colorimetric, uHTS; Nicotinate-nucleotide adenylyltransferase NadD (Staphylococcus aureus N315); purified NadD enzyme, colorimetric absorbance read-out; actives 0.78% (n = 360,000); inhibition, % at 20 µM; in the data active means inhibition above about 26%
# rCAG binder: binders of r(CAG) RNA repeats, primary screen, biochemical, fluorescence; r(CAG) RNA repeat, TO-PRO-1 dye displacement fluorescence; actives 1.3% (n = 370,000); inhibition, % at 3 µM;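 active means inhibition above the plate cutoff, the mean of all test compounds on that plate plus 3 SD, cut at about 35% in these data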;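 further: 0% = DMSO alone and 100% = 100 µM mitoxantrone as full dye displacement; higher means more dye released from RNA so lower well fluorescence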
# Scp1 inh: Scp-1 phosphatase inhibitors, primary screen, biochemical, colorimetric, uHTS; AID 493091, 2011; inhibition, % at 20 µM; Carboxy-terminal domain RNA polymerase II polypeptide A small phosphatase 1 (Homo …; Recombinant Scp1, phosphopeptide, malachite green phosphate absorbance; actives 0.88% (n = 340,000);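 active means inhibition above about 50% at 20 µM, limit read from the data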;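 further: plate controls were DMSO wells with enzyme for no effect and wells lacking enzyme for full effect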
#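 System: truncated SCP-1 phosphatase (76-261aa); medium: Tris acetate buffer pH 5.5 with MgCl2 and Tween-20; incubation: 45 min room-temperature reaction, 5 min colour, 30 min stabiliser; compound: single 20 µM dose, 1% DMSO; reagent: Phosphorylated 17-residue peptide substrate; read-out: % inhibition at 20 µM; technique: colorimetric free-phosphate detection, absorbance 630 nm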
# NadD inh conf: inhibitors of S. aureus NadD, confirmation, biochemical, colorimetric, single concentration. shares compounds with NadD block. inhibition, % at 20 µM. actives 13% (n = 2,000). purified S. aureus NadD, colorimetric enzyme assay; in the data active means inhibition mostly above about 42%, no sharp cut-off; inactive means mostly below about 42%
# rCAG bind conf: small molecules binding CAG repeat RNA – biochemical, fluorescence, confirmation | shares compounds with rCAG binder | r(CAG) RNA repeat, TO-PRO-1 dye displacement fluorescence | inhibition, % at 3 µM | actives 70% (n = 4,300) | AID 652065, 2013;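 active means inhibition above a per-plate cutoff, the mean inhibition of sample wells plus 3 SD, cut at about 35% in these data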;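 further: loss of TO-PRO-1 fluorescence as compound displaces dye from 1x1 AA loop RNA; 0% = DMSO only wells and 100% = 100 µM mitoxantrone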
# DNA CAG counter: displacement of TO-PRO-1 from CAG DNA duplex, counter-screen for rCAG RNA repeat binder project, biochemical, fluorescence, TO-PRO-1 dye, d(CAG) DNA oligo; shares compounds with rCAG binder; d(CAG) DNA oligo TO-PRO-1 dye displacement; inhibition, % at 3 µM; actives 94% (n = 4,300);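 active means inhibition above its plate's cutoff, the mean test-well inhibition plus 3 SD, cut at about 4.8% in these data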;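 further: 0% = DNA dye mix with DMSO and 100% = 100 µM mitoxantrone; hits displace the dye from DNA and so lower well fluorescence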
# * marks the source's active call; other numbers are inactive results; . = no result given.
SMILES,LMPTP inh,STEP inh,NadD block,rCAG binder,Scp1 inh,NadD inh conf,rCAG bind conf,DNA CAG counter
C#CCn1c(=NC(=O)c2ccc(S(=O)(=O)N3CCCc4ccccc43)cc2)sc2cc(S(N)(=O)=O)ccc21,3,-2,50*,-14,-15,39,.,.
COc1ccc(/C=N/Nc2ccc(C(=O)O)cc2)c(OC)c1OC,0,3,-3,1,-2,.,.,.
O=C(/C=C/c1ccc([N+](=O)[O-])cc1)/C=C/c1ccco1,20,6,38*,47*,.,32,25,12*
Cc1csc2c(=O)sc(NC(=O)c3ccco3)nc12,25,9,-11,4,6,.,.,.
Cc1ccc(-c2cc(C(=O)Nc3ccc(S(=O)(=O)Nc4cc(C)on4)cc3)c3ccccc3n2)c(C)c1,4,5,43*,79*,11,65*,82*,53*
COc1ccc(C)cc1Nc1nc(-c2c[nH]c3ccccc23)cs1,3,2,39*,37*,-1,36,20,12*
CC(Nc1nc(=S)nc(Nc2ccc(F)cc2)[nH]1)c1ccccc1 (centres undefined),4,4,31*,68*,-4,37,10,12*
CC(=O)CC[C@@H]1CC[C@]2(CCCN(C(=O)c3ccccc3)C2)O1,.,.,.,0,.,.,.,.
O=C(NC1CCCCN(Cc2cccc(Cl)c2)C1=O)c1cccc(F)c1 (centres undefined),.,.,.,0,.,.,.,.
O=C(OC12CCCN(C1)/C(=C/c1ccccc1)C2)c1ccc(F)cc1 (centres undefined),.,.,.,8,.,.,.,.
COc1ccccc1/C=C/C=C1N=C(/C=C/c2ccc(Cl)cc2)OC/1=O,0,4,32*,54*,-7,-3,37*,10*
NN=C1c2ccccc2C(=O)C1C(=O)C(c1ccccc1)c1ccccc1 (centres undefined),5,-10,30*,45*,-5,50*,44*,28*
CN1C(=O)C[C@@](C#N)(C(=O)N2CCOCC2)[C@H]1c1ccccc1,.,.,.,1,.,.,.,.
CCOC(=O)c1cnn(-c2ccc(C)cc2)c1N,1,-2,4,-3,-5,.,.,.
Cc1ccc(NC(=O)CC(=O)c2ccc([N+](=O)[O-])cc2)cc1S(=O)(=O)Nc1cccc(Cl)c1,4,-1,37*,50*,-12,35,64*,25*
COc1cc(-c2ccc(Nc3ccccc3C(=O)O)c(OC)c2)ccc1Nc1ccccc1C(=O)O,7,1,50*,93*,70*,45,86*,59*
C/C(=N\NC(=O)c1cc(-c2ccccc2)nc2ccccc12)c1ccc(Cl)cc1,.,.,.,6,.,.,.,.
Cc1cc(C(=O)N/N=C/C=C/c2ccc([N+](=O)[O-])cc2)n[nH]1,0,0,2,3,-1,.,.,.
C[C@H]1CN([C@@H](C)CO)C(=O)c2c(c3ccccc3n2C)-c2ccccc2CO[C@H]1CN(C)C(=O)Nc1cccc(F)c1,.,.,.,9,.,.,.,.

# Assay outcomes from PubChem.
